Experimental data: ChEMBL document CHEMBL3817823 (J Med Chem, 2016)
Active and inactive are the calls of the source. The rule behind the calls is not given here.

Columns and labels:
[1] = biological target: Histone-lysine N-methyltransferase, H3 lysine-79 specific (Homo sapiens) (UniProt Q8TEK3); experiment: Inhibition of DOT1L (unknown origin) at 1 to 50 uM by TCA precipitation assay
KYSE-150 cell line = experiment: Potentiation of doxorubicin-induced apoptosis in human KYSE-150 cells assessed as caspase 3/7 activation up to 20 uM after 2 days by […]; type: functional, cell-based
Mus musculus = experiment: In vivo inhibition of SMYD2 expressed in human KYSE-150 cells xenografted in BALB/c nude mouse assessed as suppression of AHNAK methylation at 70 mg/kg, po administered qd for 3 days by dot-blot analysis relative to untreated control; type: functional
Method in brief: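 Mice with subcutaneous KYSE-150 tumor xenografts dosed orally once daily for 3 days (vehicle PEG 400/water 8:2), n = 12 per group; tumors then harvested and AHNAK methylation measured ex vivo by dot blot with SY46 antibody; group means ± SD, Student's t test versus vehicle.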

[2] = biological target: Histone-lysine N-methyltransferase KMT5C (Homo sapiens) (UniProt Q86Y97); experiment: Inhibition of SUV420H2 (unknown origin) at 1 to 50 uM by scintillation proximity assay
Chain of Histone-lysine N-methyltransferase KMT5C (Homo sapiens) (Q86Y97 whole entry, looked up): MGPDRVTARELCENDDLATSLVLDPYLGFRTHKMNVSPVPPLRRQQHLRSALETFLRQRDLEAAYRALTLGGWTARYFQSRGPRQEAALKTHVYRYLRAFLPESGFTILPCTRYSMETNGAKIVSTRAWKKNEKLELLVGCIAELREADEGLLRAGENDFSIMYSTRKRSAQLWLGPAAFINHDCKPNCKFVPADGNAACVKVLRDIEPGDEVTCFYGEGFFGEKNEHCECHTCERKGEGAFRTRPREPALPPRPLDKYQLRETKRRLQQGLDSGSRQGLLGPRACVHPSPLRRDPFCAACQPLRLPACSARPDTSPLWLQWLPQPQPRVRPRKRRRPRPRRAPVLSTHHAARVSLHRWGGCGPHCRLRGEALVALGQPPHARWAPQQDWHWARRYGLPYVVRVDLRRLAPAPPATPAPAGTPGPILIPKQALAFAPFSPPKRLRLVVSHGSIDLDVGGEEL

Chain of Histone-lysine N-methyltransferase, H3 lysine-79 specific (Homo sapiens) (Q8TEK3 whole entry, looked up): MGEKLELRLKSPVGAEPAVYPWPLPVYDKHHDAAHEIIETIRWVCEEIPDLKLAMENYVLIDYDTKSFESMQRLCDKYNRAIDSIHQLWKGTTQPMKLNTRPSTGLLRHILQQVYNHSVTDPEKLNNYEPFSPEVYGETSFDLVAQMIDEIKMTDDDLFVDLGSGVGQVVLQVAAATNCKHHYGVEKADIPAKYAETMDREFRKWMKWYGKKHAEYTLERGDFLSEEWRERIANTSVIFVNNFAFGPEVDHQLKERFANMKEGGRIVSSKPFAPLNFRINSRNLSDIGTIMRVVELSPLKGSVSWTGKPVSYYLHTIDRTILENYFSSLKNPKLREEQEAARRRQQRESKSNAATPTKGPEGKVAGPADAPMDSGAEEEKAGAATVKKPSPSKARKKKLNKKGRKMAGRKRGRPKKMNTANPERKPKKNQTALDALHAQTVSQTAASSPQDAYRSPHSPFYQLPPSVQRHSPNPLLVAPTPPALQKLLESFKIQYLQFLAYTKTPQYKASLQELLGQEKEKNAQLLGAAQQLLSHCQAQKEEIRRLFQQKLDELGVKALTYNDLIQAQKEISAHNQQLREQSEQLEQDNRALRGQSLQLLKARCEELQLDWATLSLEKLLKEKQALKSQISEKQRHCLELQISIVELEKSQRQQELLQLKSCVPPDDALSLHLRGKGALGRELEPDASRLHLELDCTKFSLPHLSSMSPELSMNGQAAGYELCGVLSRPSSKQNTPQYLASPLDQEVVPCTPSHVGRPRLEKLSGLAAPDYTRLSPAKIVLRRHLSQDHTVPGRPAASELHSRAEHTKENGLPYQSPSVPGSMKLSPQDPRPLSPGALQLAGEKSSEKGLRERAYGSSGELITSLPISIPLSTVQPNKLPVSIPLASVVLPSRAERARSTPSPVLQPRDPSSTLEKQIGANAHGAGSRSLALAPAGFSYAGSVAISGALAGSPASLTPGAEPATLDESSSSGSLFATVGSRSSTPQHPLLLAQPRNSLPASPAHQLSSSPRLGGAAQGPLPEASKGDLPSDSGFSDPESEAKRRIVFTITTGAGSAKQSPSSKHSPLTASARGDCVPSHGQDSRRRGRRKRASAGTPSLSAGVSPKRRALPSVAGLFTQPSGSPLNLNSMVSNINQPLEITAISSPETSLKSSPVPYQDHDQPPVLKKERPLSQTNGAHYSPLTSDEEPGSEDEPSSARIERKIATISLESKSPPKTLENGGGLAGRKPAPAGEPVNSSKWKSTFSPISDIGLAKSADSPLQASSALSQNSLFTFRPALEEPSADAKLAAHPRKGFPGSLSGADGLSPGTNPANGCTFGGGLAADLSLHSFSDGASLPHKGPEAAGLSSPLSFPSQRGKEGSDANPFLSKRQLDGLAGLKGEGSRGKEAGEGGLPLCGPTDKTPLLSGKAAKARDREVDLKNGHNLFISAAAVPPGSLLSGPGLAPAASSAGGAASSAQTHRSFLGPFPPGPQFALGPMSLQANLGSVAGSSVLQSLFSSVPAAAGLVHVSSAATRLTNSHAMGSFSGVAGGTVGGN

inhibition [1]: inactive
inhibition [2]: inactive
Compound: CCN(C(=O)CO)[C@H]1CN(/C(=N\C#N)Nc2cccc(OC(F)F)c2)N=C1c1ccc(Cl)c(Cl)c1
Activity (KYSE-150 cell line): Active
T/C (Mus musculus): 0.73
